# High-throughput results deposited in PubChem by Sanford-Burnham Center for Chemical Genomics.
# Hits are enriched below; roughly 2.4% of the tested compounds scored in any of these assays.
# SUMO1 PPI mod: modulators of human SUMO1-mediated protein-protein interactions | SUMO1 binding to a labelled peptide, TR-FRET, 1 h | inhibition, % at 20 µM | 0.33% of 360,000 active | P63165; in the data active means inhibition above about 37%
# NadD block: blocks S. aureus nicotinate mononucleotide adenylyltransferase; purified NadD enzyme, colorimetric absorbance read-out; inhibition, % at 20 µM; 0.78% of 360,000 active; AID 602399; in the data active means inhibition above about 26%
# STEP inh: STEP (human) phosphatase inhibition; inhibition, % at 20 µM; recombinant STEP, OMFP fluorogenic substrate, fluorescence; P54829; 0.25% of 360,000 active;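 active means inhibition at 20 µM, scaled per plate between control wells, above about 37%, limit read from the data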;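 further: 0% = DMSO with enzyme and substrate and 100% = substrate only without enzyme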
#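 Measure: Control-normalized % inhibition with plate pattern correction | Test system: STEP phosphatase, cell-free reaction | Medium: pH 6.0 Bis-Tris with DTT and Tween 20 | Technique: Fluorescence, 480/540 nm | Times: Reaction 20 min, ambient temperature | Doses: Single compound dose of 20 µM, 1% DMSO final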
# LMPTP inh: blocks human LMPTP phosphatase. recombinant LMPTP-A, OMFP fluorogenic substrate, fluorescence intensity. inhibition, % at 20 µM. 0.22% of 360,000 active. AID 651560;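 active means compounds that cut the enzyme signal by at least half of the control window in the single-dose screen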;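 further: plate controls were DMSO wells with enzyme plus substrate for no effect and substrate without enzyme for full effect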
#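 Test system: LMPTP-A phosphatase enzyme; input: 0.625 nM LMPTP-A final; reagent: OMFP substrate, 400 µM final; compound dosing: 20 µM single dose, 3% DMSO; incubation: 50 min dark incubation at room temperature; measured by: endpoint fluorescence intensity from OMFP dephosphorylation; measure: % inhibition relative to no-enzyme and uninhibited control wells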
# DNMT1 block: blocks human DNA methyltransferase DNMT1; P26358; DNMT1 molecular beacon, Hinp1I cleavage, fluorescence; inhibition (reported as % activation of signal), % at 10 µM; 0.83% of 360,000 active; AID 588458; in the data active means inhibition above about 50%
# Scp1 inh: blocks human Scp-1 phosphatase activity | Q9GZU7 | Recombinant Scp1, phosphopeptide, malachite green phosphate absorbance | inhibition, % at 20 µM | 0.88% of 340,000 active;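 active means inhibition above about 50% at 20 µM, limit read from the data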;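 further: plate controls were DMSO wells with enzyme for no effect and wells lacking enzyme for full effect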
#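 System: truncated SCP-1 phosphatase (76-261aa); medium: Tris acetate buffer pH 5.5 with MgCl2 and Tween-20; incubation: 45 min room-temperature reaction, 5 min colour, 30 min stabiliser; compound: single 20 µM dose, 1% DMSO; reagent: Phosphorylated 17-residue peptide substrate; read-out: % inhibition at 20 µM; technique: colorimetric free-phosphate detection, absorbance 630 nm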
# Scp1 confirm: Scp-1 (human) inhibition, single-dose confirmed; shares compounds with Scp1 inh; recombinant SCP-1 catalytic domain, phosphate release, malachite green absorbance; 61% of 2,500 active; AID 540281; inhibition, % at 20 µM;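 further: plate controls were DMSO with enzyme for no effect and buffer wells lacking enzyme for full effect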
# MG interference: counter-screen for Scp-1 inhibitors: colorimetric interference; 2,500 tested, under 10 active; Colorimetric interference counterscreen, malachite green absorbance 630 nm; shares compounds with Scp1 inh; apparent inhibition (interference), % at 20 µM; AID 540313;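 further: compounds added after enzyme reaction finished so only phosphate colour detection is probed; plate controls were DMSO wells with completed Scp-1 reaction for no effect and substrate wells lacking enzyme for full effect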
# Scp1 DSF: binds human Scp-1, shifting its melting temperature | Recombinant SCP1, Sypro Orange thermal shift Tm | thermal shift relative to vanadate control, % at 40 µM | shares compounds with Scp1 inh | 25% of 1,500 active;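 active means substances whose mean melting-temperature shift, as a percentage of the reference inhibitor's shift, reaches about 5.3%, limit read from the data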;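 further: 0% = Tm of DMSO wells and 100% = Tm with sodium orthovanadate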
# Starred values were filed as active, the others as inactive; . = no result given.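 How the source made its calls, unless noted: active means inhibition of at least 30% at 20 µM; inactive means the rest.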
SMILES,SUMO1 PPI mod,NadD block,STEP inh,LMPTP inh,DNMT1 block,Scp1 inh,Scp1 confirm,MG interference,Scp1 DSF
COc1ccc2nc(Nc3nc(CSc4nnnn4-c4ccccc4)cc(=O)[nH]3)nc(C)c2c1,0,10,4,2,-6,83*,10,-7,.
CCN(CC)CCN1C(=O)C(=O)/C(=C(/O)c2ccc(OC(C)C)cc2)C1c1ccncc1 (centres undefined),-2,-2,-2,0,-1,-10,.,.,.
O=C(CCN1C(=O)c2ccccc2C1=O)Nc1cc(F)ccc1F,-5,-5,1,0,1,-2,.,.,.
CC(C)(C)S(=O)(=O)c1cnc(-c2cnccn2)nc1N,-2,-4,1,-2,-2,-4,.,.,.
CSc1nsc2nc(=O)c(/C=C3\C(C)=Nc4ccc(C)cc43)c(N)n12,7,4,0,8,-4,-11,.,.,.
COc1ccc2[nH]c(O)c(N=NC(=O)c3ccc(NS(=O)(=O)c4cccs4)cc3)c2c1,10,27,3,5,23,24,.,.,.
CC(=O)c1ccc(OCCCC(=O)OCC(=O)Nc2c(C)nn(-c3ccccc3)c2C)cc1,-5,-2,0,0,0,-9,.,.,.
CCOc1ccc(NC(=O)C2CCCN2C(=O)Oc2ccccc2)cc1 (centres undefined),3,5,-1,-1,1,54*,20,-8,.
CCSc1nc2c([nH]1)c(=O)n(C)c(=S)n2C,13,4,6,44,0,61*,75*,-21,4
FC(F)(F)c1cnc(C(c2ccccc2)c2ncn[nH]2)c(Cl)c1 (centres undefined),3,0,-1,-2,1,98*,2,-3,.
CC(=O)Oc1ccc(/C=C(\NC(=O)c2ccco2)C(=O)NCc2ccccc2)cc1,-6,-3,-1,0,-1,54*,-6,-6,.
CCC(=O)NCCc1cc2cc(C)c(C)cc2[nH]c1=O,0,-4,-1,-2,1,4,.,.,.
O=C(C1COc2ccccc2O1)N1CCN(c2ccc(C(F)(F)F)cn2)CC1 (centres undefined),-1,-7,-2,1,3,87*,-12,-19,.
CN(CCc1ccccn1)C(=O)Nc1cccc(Cl)c1,5,-4,-1,1,-1,38,.,.,.
Cn1ccsc1=NC(=O)c1ccc(Cl)c([N+](=O)[O-])c1,5,3,27,48,14,54*,11,-19,.
Cc1cc(C)n2nc(C(=O)OCC(=O)c3ccccc3Cl)nc2n1,1,-2,2,0,-2,-2,.,.,.
CN(c1ccc(C(=O)N2CCOCC2)cc1)S(=O)(=O)c1cccs1,-1,-6,-4,-4,2,-8,.,.,.
CCCn1c2c(c(=N)c3c1CCC3)CCCC2,2,17,-6,1,10,74*,6,-9,.
COC(=O)c1cccc(NC(=O)CSc2nc3cccnc3n2C)c1,20,5,-3,0,33,0,.,.,.
CCc1nc2ccc(C(=O)NCCc3ccco3)cc2nc1CC,-7,8,2,0,1,-7,.,.,.
COc1ccc(C(=O)NNC(=S)NC2CCCCC2)cc1OC,-1,-2,0,1,9,-5,.,.,.
COc1cccc(C(=O)Nc2ccc(C(=O)NCC3CCCO3)cc2)c1 (centres undefined),-2,-4,-1,0,1,-13,.,.,.
COc1cc(/C=C2\C(=N)N3N=C(S(C)(=O)=O)SC3=NC2=O)ccc1OCCOc1ccccc1C,13,19,4,6,-8,51*,57*,-2,12*
COC(=O)N/N=C\c1c(C)nn(-c2ccccc2)c1Cl,-1,2,1,-3,3,-8,.,.,.
CC(=O)Nc1ccc(-c2nnc(SCC(=O)n3c4c(c5ccccc53)CCCC4)n2C)cc1,0,-1,4,0,1,84*,8,3,.
SMILES,SUMO1 PPI mod,NadD block,STEP inh,LMPTP inh,DNMT1 block,Scp1 inh,Scp1 confirm,MG interference,Scp1 DSF
Cc1ccc(S(=O)(=O)Nc2ccc(O)c(S(=O)(=O)c3ccc(C)cc3)c2)cc1,-3,-3,1,0,0,-7,.,.,.
COc1ccc(-c2nnc(SCC(=O)NCCc3ccccc3)o2)cc1,-5,0,6,-5,0,-2,.,.,.
CC(=O)Nc1ccc(NC(=O)CSc2nnc(-c3ccco3)o2)cc1,2,1,0,0,2,-9,.,.,.
CC(=O)c1ccc(NC(=O)C2CCN(S(=O)(=O)c3cccc4cccnc34)CC2)cc1,0,2,3,0,4,63*,-17,-16,.
Cc1cccc(/C=C(\C(=O)O)c2ccc(S(=O)(=O)N3CCCC3)s2)c1,0,-1,8,14,62*,93*,77*,-4,1
CC(/C=C/c1ccco1)=N\NC(=O)c1cc(Cl)ccc1O,36,8,2,0,49,54*,68*,-13,16*
Nc1cc(C(=O)OCC(=O)N2CCCC2)ccc1Cl,2,14,-1,0,3,4,.,.,.
COc1ccc2c(c1)c(=O)oc1c(C)c(OCc3cc(C(=O)O)oc3C)ccc12,26,16,6,4,20,93*,94*,1,3
NC(=O)C[n+]1cccc(C(=O)Nc2ccccc2)c1,1,6,-2,-1,0,90*,-6,-6,.
COc1ccc(NC(=O)CS(=O)CC(=O)Nc2ccc(NC(C)=O)cc2)cc1 (centres undefined),6,-5,41*,0,7,79*,68*,-7,-3
C/C(N)=C(/C#N)C(=O)CSc1nnc(NC(C)C)s1,7,8,6,17,37,91*,64*,-10,-2
CCOC(=O)c1c(-c2cccs2)csc1NC(=O)CN1CC(C)OC(C)C1 (centres undefined),-1,2,6,2,3,-5,.,.,.
O=C(c1ccc(Cl)cc1Cl)N1CCC(c2nc3c(nnn3Cc3ccco3)c(=O)[nH]2)CC1,4,8,2,2,-1,3,.,.,.
